Laboratory results published in publication PMC6447450 (Structure (London, England : 1993), 2019).
Entries after “also recorded” stand apart in the source; their conditions may differ.

How the values were obtained:
[1] = system: Bfl-1, Mcl-1, Bcl-xL, Bcl-w, and Bcl-2; experiment: Yeast-surface display FACS binding to five Bcl-2 family paralogs; parameters: species or system human; settings: for selectivity of Mcl-1 binders among Bcl-2 family paralogs (in words): Mcl-1 versus Bfl-1, Bcl-xL
How it was run: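 Myc-tagged human Mcl-1 (172-327), Bfl-1 (1-151), Bcl-2 (1-217), Bcl-w (1-164) and Bcl-xL (1-209) tested at 1000, 100, 10 and 1 nM on peptide-displaying yeast induced in galactose medium for 20-24 hr at 30 °C. Display detected with anti-HA and bound target with anti-c-myc (15 min, 4 °C), then APC anti-mouse and PE anti-rabbit (15 min, 4 °C, dark). Read-out: FACS median binding signal of expression-positive cells.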

Bfl-1 = target: T1, Bfl-1 (Homo sapiens, UniProt Q16548); experiment: Yeast-surface display FACS binding to Bfl-1
T1 sequence (Q16548 1-151): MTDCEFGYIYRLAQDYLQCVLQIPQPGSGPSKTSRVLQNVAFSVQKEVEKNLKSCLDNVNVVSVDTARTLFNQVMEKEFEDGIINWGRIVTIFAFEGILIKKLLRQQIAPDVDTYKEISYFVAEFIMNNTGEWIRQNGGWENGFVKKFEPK

Mcl-1 = Mcl-1 (Homo sapiens, UniProt Q07820); experiment: Yeast-surface display FACS binding to Mcl-1
Chain of Mcl-1 (Q07820 172-327): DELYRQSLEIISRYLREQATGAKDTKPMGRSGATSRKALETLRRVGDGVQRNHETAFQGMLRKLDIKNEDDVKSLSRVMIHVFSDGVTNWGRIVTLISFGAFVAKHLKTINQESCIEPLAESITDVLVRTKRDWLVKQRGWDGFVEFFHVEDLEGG

-QWVREIAAGLRRAADDVNAQVER [FS2, reference compound]
selectivity for Bfl-1 ([1]; Bfl-1 versus Mcl-1, Bcl-xL, yeast-surface display): > 100 fold

-SYIDKIADLIDKVVEEINSKLE- [dF6]
binding to target Bfl-1 (in words) (Bfl-1): did not bind to their targets with high affinity; also recorded: did not bind tightly to Bfl-1

APKEKEVAETLRKIGEEINEALK- [dM1]
selectivity of Mcl-1 binders among Bcl-2 family paralogs (in words) ([1]; yeast-surface display): selective

APKEKEVARTLIKIGEEINEALK- [dM5]
selectivity of Mcl-1 binders among Bcl-2 family paralogs (in words) ([1]; yeast-surface display): selective

APYLEQVARTLLHIGMEINEALR- [dM6]
binding to Bcl-2 family members (in words) ([1]; yeast-surface display FACS, Bfl-1, Mcl-1, Bcl-xL): not binding to any of the Bcl-2 family members we tested | binding to target Mcl-1 (in words) (Mcl-1): did not bind to their targets with high affinity
